Measurements published in ChEMBL document CHEMBL3763114, “Syntheses and biological evaluation of 1,2,3-triazole and 1,3,4-oxadiazole derivatives of imatinib” (Bioorg Med Chem Lett, 2016).

Tests used:
[1] = system: K562; test: Antiproliferative activity against human K562 cells assessed as inhibition of cell survival after 72 hrs by MTT assay; type: functional, cell-based; conditions: K562, 72 h
How it was run: (§1)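 Each of the three leukemia lines (K562, HL60, KG1a) was incubated with the compounds for 72 h. The survival rate was then read by MTT viability assay, with imatinib run as the positive control. Inhibitory activity is reported as IC50 in μM.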

[2] = Antiproliferative activity against human HL60 cells assessed as inhibition of cell survival after 72 hrs by MTT assay; type: functional, cell-based; conditions: HL-60, 72 h; how it was run: as §1
[3] = Antiproliferative activity against human KG1a cells assessed as inhibition of cell survival after 72 hrs by MTT assay; type: functional, cell-based; conditions: KG-1a; how it was run: as §1
[4] = Cytotoxicity against human 293T cells assessed as growth inhibition; type: cell-based, HEK-293T
[5] = Potency index, ratio of imatinib IC50 to compound IC50 for antiproliferative activity against human KG1a cells; type: functional
[6] = system: K562; test: Antiproliferative activity against human K562 cells assessed as reduction in cell viability after 72 hrs by resazurin assay; type: functional, cell-based; conditions: K562, 72 h

Row | IC50 [6] | Structure (SMILES) | IC50 [1] | IC50 [2] | IC50 [3] | CC50 [4] | Ratio IC50 [5]
1 |  | CCN(CC)c1ccc(-n2cc(-c3ccc(C)c(Nc4nccc(-c5cccnc5)n4)c3)nn2)cc1 | > 30 µM | 13600 nM | 2.93 µM |  | 
2 |  | Cc1ccc(-c2cn(-c3ccc(CN4CCN(C)CC4)cc3)nn2)cc1Nc1nccc(-c2cccnc2)n1 | 4.7 µM | 6740 nM | 6.16 µM | 4.15 µM | 
3 |  | Cc1ccc(-c2cn(-c3ccc(CN4CCN(C)CC4)c(C(F)(F)F)c3)nn2)cc1Nc1nccc(-c2cccnc2)n1 | 0.03 µM | 20 nM | 1.04 µM | 2.66 µM | 
4 |  | Cc1ccc(-n2cc(CCO)nn2)cc1Nc1nccc(-c2cccnc2)n1 | 10.7 µM | 9100 nM | 6.54 µM |  | 
5 |  | Cc1ccc(-n2cc(-c3cc(C(F)(F)F)cc(C(F)(F)F)c3)nn2)cc1Nc1nccc(-c2cccnc2)n1 | 2.65 µM | 1600 nM | 9.93 µM |  | 
6 |  | Cc1ccc(-c2nnc(-c3cccnc3)o2)cc1Nc1nccc(-c2cccnc2)n1 | > 30 µM | > 30000 nM | > 30 µM |  | 
7 |  | Cc1ccc(-c2nnc(-c3ccc(F)c(C(F)(F)F)c3)o2)cc1Nc1nccc(-c2cccnc2)n1 | 29.7 µM | > 30000 nM | > 30 µM |  | 
8 |  | Cc1ccc(-c2nnc(-c3cc(C(F)(F)F)cc(C(F)(F)F)c3)o2)cc1Nc1nccc(-c2cccnc2)n1 | > 30 µM | > 30000 nM | > 30 µM |  | 
9 |  | Cc1ccc(NC(=O)c2ccc(CN3CCN(C)CC3)cc2)cc1Nc1nccc(-c2cccnc2)n1 [IMATINIB] |  | 30 nM | 16.7 µM | 20.5 µM | 
10 |  | Cc1ccc(-c2nnc(-c3ccc(C)c(C(F)(F)F)c3)o2)cc1Nc1nccc(-c2cccnc2)n1 | > 30 µM | > 30000 nM | > 30 µM |  | 
11 |  | Cc1ccc(-c2cn(-c3ccc(N4CCOCC4)cc3)nn2)cc1Nc1nccc(-c2cccnc2)n1 | 23.4 µM | > 30000 nM | 5.28 µM |  | 
12 |  | Cc1ccc(-c2cn(-c3ccc(CN4CCCCC4)cc3)nn2)cc1Nc1nccc(-c2cccnc2)n1 | 3.29 µM | 740 nM | 1.75 µM |  | 
13 |  | Cc1nnc(-c2ccc(C)c(Nc3nccc(-c4cccnc4)n3)c2)o1 | > 30 µM | > 30000 nM | 18 µM |  | 
14 |  | Cc1ccc(-c2nnc(-c3ccc(CN4CCN(CCO)CC4)cc3)o2)cc1Nc1nccc(-c2cccnc2)n1 | 4.85 µM | 810 nM | 4.53 µM |  | 
15 |  | COc1ccc(-n2cc(-c3ccc(C)c(Nc4nccc(-c5cccnc5)n4)c3)nn2)cc1 | > 30 µM | > 30000 nM |  |  | 
16 |  | Cc1ccc(-c2cn(-c3ccc(CN4CCOCC4)cc3)nn2)cc1Nc1nccc(-c2cccnc2)n1 | 22.6 µM | 6960 nM | 1.32 µM |  | 
17 |  | Cc1ccc(-c2nnc(-c3ccc(CN4CCN(C)CC4)c(C(F)(F)F)c3)o2)cc1Nc1nccc(-c2cccnc2)n1 | 0.51 µM | 50 nM | 0.58 µM | 2.17 µM | 30

Row | IC50 [6] | Structure (SMILES) | IC50 [1] | IC50 [2] | IC50 [3] | CC50 [4] | Ratio IC50 [5]
18 | 890 nM | Cc1ccc(-n2cc(-c3ccc(CN4CCN(C)CC4)cc3)nn2)cc1Nc1nccc(-c2cccnc2)n1 | 0.79 µM |  |  | 14.9 µM | 
19 |  | Cc1ccc(-c2nnc(-c3ccc(CN4CCN(CCN=C=S)CC4)cc3)o2)cc1Nc1nccc(-c2cccnc2)n1 | 0.92 µM | 290 nM | 0.37 µM |  | 
20 |  | COc1cc(/C=C/C(=O)CC(=O)/C=C/c2ccc(OCCN3CCN(Cc4ccc(-c5nnc(-c6ccc(C)c(Nc7nccc(-c8cccnc8)n7)c6)o5)cc4)CC3)c(OC)c2)ccc1O | > 30 µM | > 30000 nM | > 30 µM |  | 
21 |  | Cc1ccc(-n2cc(-c3ccc(CN4CCN(C)CC4)c(C(F)(F)F)c3)nn2)cc1Nc1nccc(-c2cccnc2)n1 | 0.04 µM | 20 nM | 1.27 µM | 8.18 µM | 
22 |  | Cc1ccc(-c2cn(-c3ccc(CN4CCCC4)cc3)nn2)cc1Nc1nccc(-c2cccnc2)n1 | 3.89 µM | 1570 nM | 5.42 µM |  | 
23 |  | Cc1ccc(-c2cn(-c3ccccc3N3CCOCC3)nn2)cc1Nc1nccc(-c2cccnc2)n1 | 5.86 µM | 1490 nM | 0.44 µM |  | 30
24 |  | C=CC(=O)NCCN1CCN(Cc2ccc(-c3nnc(-c4ccc(C)c(Nc5nccc(-c6cccnc6)n5)c4)o3)cc2C(F)(F)F)CC1 | 0.6 µM | 2660 nM |  |  | 
25 |  | Cc1ccc(-n2cc(C(C)O)nn2)cc1Nc1nccc(-c2cccnc2)n1 (stereo not drawn) | 15.3 µM | 25500 nM | 12.7 µM |  | 
26 |  | Cc1ccc(-c2nnc(-c3ccc(CN4CCN(C)CC4)cc3)o2)cc1Nc1nccc(-c2cccnc2)n1 | 4.9 µM | 570 nM | 1.78 µM | 7.63 µM | 
27 |  | COc1ccc(-c2cn(-c3ccc(C)c(Nc4nccc(-c5cccnc5)n4)c3)nn2)cc1C(F)(F)F | 11.2 µM | 21200 nM | 30 µM |  | 
28 |  | Cc1ccc(-c2nnc(-c3ccc(CN4CCN(CCN=C=S)CC4)c(C(F)(F)F)c3)o2)cc1Nc1nccc(-c2cccnc2)n1 | 0.5 µM | 70 nM | 0.94 µM |  | 
29 |  | Cc1ccc(-c2nnc(-c3ccc(CN4CCN(CCN)CC4)c(C(F)(F)F)c3)o2)cc1Nc1nccc(-c2cccnc2)n1 | 0.3 µM | 20 nM | 0.48 µM |  | 30
30 |  | Cc1ccc(-n2cc(-c3ccc(C)c(C(F)(F)F)c3)nn2)cc1Nc1nccc(-c2cccnc2)n1 | > 30 µM | > 30000 nM | > 30 µM |  | 
31 |  | Cc1ccc(-n2cc(CCCCO)nn2)cc1Nc1nccc(-c2cccnc2)n1 | 11.2 µM |  |  |  | 
32 |  | Cc1ccc(-c2nnc(-c3ccc(CN4CCN(CCO)CC4)c(C(F)(F)F)c3)o2)cc1Nc1nccc(-c2cccnc2)n1 | 1.81 µM | 390 nM | 0.98 µM |  | 
33 |  | Cc1ccc(-c2cn(-c3cc(C(F)(F)F)ccc3N3CCOCC3)nn2)cc1Nc1nccc(-c2cccnc2)n1 | 9.99 µM | 17500 nM | 2.43 µM |  | 
